This is a sample that favours compounds with a hit; in the whole collection about 9.4% have one here.
T cruzi inh = T. cruzi replication inhibition. T. cruzi beta-gal in NIH3T3, luminescence, 90 h. inhibition, % (no concentration beside the values). actives 1.4% (n = 300,000). AID 1885;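 active = mean inhibition across valid replicates above about 55%, limit read from the data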;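 note: signal also drops with host cell toxicity which is not excluded here; 0% = plate median of DMSO wells and 100% = zero luminescence signal; higher percent means less beta-gal luminescence so fewer parasites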
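System: Mouse NIH/3T3 fibroblasts infected with β-gal-expressing T. cruzi Tulahuen C4 | Quantity: NIH/3T3 cells, 5,000 per well | Reagent: 5000 reporter trypomastigotes per well | Dosing: Compound pinned at 50 nL/well, DMSO | Schedule: 3 h host attachment, then at least 90 h co-culture | Detection: GalScreen luminescence, 60 min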
Beta cell apopt = blocks beta cell apoptosis; INS-1E cytokine-induced death, ATP luminescence, 48 h; percent of positive-control rescue, neutral wells zero; protection from apoptosis, % (no concentration beside the values); actives 0.8% (n = 300,000); AID 435005;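 active = Every replicate reaches about 75%, or at least half do and their mean reaches it too, limit read from the data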;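 note: 0% = cytokine-treated negative control wells and 100% = positive control rescue; higher means more ATP so stronger rescue from cytokine killing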
SKKanGAS inh = blocks kanamycin growth of S. pyogenes SKKanGAS strain; BacTiter-Glo, 6 h; inhibition, % at 7.5 µM; actives 1.3% (n = 300,000);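 active = mean replicate score, as percent of positive control median, at least 50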;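 note: strain carries kanamycin resistance gene driven by streptokinase promoter and grows in 40 µg/ml kanamycin; loss of luminescence reflects streptokinase promoter inhibition or plain growth inhibition; 0% = median of DMSO wells and 100% = positive control at its reference dose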
L major viab = inhibitors of Leishmania major promastigote growth; Leishmania major promastigotes, resazurin fluorescence viability; inhibition, % at 10 µM; actives 9% (n = 200,000); in the data active = inhibition above about 50%;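 note: promastigotes grown with compound for 44 hours at 28 °C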
CSC inhib = blocks cancer stem cells. inhibition, % at 7.5 µM. cancer stem cell-like cells viability, luminescence. actives 1.1% (n = 300,000). AID 2717; in the data active = inhibition above about 75%; tested in HMLE shEcad cells
Mdm2 MdmX PPI = inhibitors of human Mdm2/MdmX interaction; SaOS-2 split-luciferase Mdm2/MdmX complementation, luminescence; inhibition, % at 8 µM; actives 3% (n = 330,000);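 active = inhibition of at least 50% at 8 µM in the primary screen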
Target sequence (O15151 whole entry, looked up): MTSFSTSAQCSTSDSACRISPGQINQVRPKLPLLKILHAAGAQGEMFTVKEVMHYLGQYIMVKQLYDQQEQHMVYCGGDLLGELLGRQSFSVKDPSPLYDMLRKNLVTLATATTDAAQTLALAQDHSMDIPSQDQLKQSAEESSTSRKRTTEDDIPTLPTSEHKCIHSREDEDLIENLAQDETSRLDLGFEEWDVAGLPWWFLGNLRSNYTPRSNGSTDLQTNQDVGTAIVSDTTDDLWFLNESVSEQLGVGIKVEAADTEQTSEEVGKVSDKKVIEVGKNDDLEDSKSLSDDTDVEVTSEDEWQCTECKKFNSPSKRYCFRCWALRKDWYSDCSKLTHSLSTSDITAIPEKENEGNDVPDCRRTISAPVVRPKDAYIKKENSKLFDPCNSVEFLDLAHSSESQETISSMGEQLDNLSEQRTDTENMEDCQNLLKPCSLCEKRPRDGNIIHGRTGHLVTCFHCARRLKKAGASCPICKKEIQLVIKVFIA
Target sequence (Q00987 whole entry, looked up): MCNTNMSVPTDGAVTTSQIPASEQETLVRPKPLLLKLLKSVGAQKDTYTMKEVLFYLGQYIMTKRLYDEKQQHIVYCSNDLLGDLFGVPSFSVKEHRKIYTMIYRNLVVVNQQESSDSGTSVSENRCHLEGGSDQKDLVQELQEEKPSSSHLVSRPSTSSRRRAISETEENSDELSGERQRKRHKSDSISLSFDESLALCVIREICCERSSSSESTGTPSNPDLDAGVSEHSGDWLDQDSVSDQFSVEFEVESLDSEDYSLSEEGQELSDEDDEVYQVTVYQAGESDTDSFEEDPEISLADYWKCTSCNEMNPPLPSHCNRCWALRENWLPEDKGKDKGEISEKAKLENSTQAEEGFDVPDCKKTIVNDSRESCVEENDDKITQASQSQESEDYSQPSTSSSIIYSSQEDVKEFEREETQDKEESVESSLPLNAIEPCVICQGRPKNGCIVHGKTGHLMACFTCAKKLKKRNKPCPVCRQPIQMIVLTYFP
Lmaj promast 1uM = blocks Leishmania major promastigote growth at 1 uM, repeat screen. shares compounds with L major viab. L. major promastigote growth, resazurin fluorescence, 48 h. inhibition, % at 1 µM. actives 13% (n = 1,100);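 active = inhibition above about 50% in both repeat tests, limit read from the data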
Mdm2 MdmX conf = confirmation of human Mdm2/MdmX interaction inhibitors; shares compounds with Mdm2 MdmX PPI; Mdm2-MdmX binding, luminescent assay; inhibition, % at 8 µM; actives 55% (n = 10,000); AID 489028; in the data active = inhibition above about 40%
FLuc counter = inhibits full-length luciferase, flagging false Mdm2/MdmX hits; AID 504607; actives 77% (n = 6,200); SaOS-2 full-length luciferase counterscreen, luminescence; inhibition, % at 8 µM; shares compounds with Mdm2 MdmX PPI;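 active = mean inhibition at 8 µM reaching about 37%, which flags the compound as non-specific, limit read from the data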;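 note: p53-null SaOS-2 cells with luciferase driven by a doxycycline-inducible promoter; compound on cells about two nights before reading with doxycycline added after day one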
Starred values were filed as active, the others as inactive; / = no result shown.

SMILES	T cruzi inh	Beta cell apopt	SKKanGAS inh	L major viab	CSC inhib	Mdm2 MdmX PPI	Lmaj promast 1uM	Mdm2 MdmX conf	others
COc1ccc(-c2cc(=Nc3ccccc3)c3cc(C)ccc3o2)cc1	41	4	1	32	49	-94	/	/
CCC1C=CC=CC[C@H](C)[C@@H](O)[C@](C)(O)C(=O)[C@@H](C)[C@H](O)[C@@H](C)C(=O)[C@H](C)[C@@H](O)[C@H](C)C=CC(=O)OC2[C@@H](C)C(CC1)OC1(CC[C@@H](C)C(C[C@H](C)O)O1)[C@@H]2C (stereo partly specified)	/	104*	/	/	99*	100*	/	56*	FLuc counter=50*
CCOC(=O)c1c(C)n(Cc2ccccc2)c2ccc(OCC(O)CNC(C)(C)C)cc12 (stereo unspecified)	30	8	1	/	-4	51*	/	26
COC(=O)C1=C(c2cccc(OCc3ccccc3)c2)C[C@@H]2CC[C@H]1N2C(=O)NCCN1CCOCC1	/	0	/	/	10	9	/	/
CC(C)[C@@]1(NC(=O)[C@@H]2C[C@@H]3c4cccc5[nH]cc(c45)C[C@H]3N(C)C2)O[C@@]2(O)[C@@H]3CCCN3C(=O)[C@H](Cc3ccccc3)N2C1=O	6	3	11	65*	2	37	-2	/
CC(=O)Nc1ccccc1C(=O)OCc1ccccc1F	0	3	4	-5	-5	-16	/	/
CC1=CC2/C=C(\C)CCC(O)C(O)/C=C/C(=O)C23C(=O)NC(CC(C)C)C3C1C (stereo unspecified)	67*	106*	-7	97*	1	100*	48	100*	FLuc counter=51*
CC(C)C[C@H]1C(=O)N2CCCC2[C@]2(O)O[C@](NC(=O)[C@@H]3C=C4c5cccc6[nH]cc(c56)CC4N(C)C3)(C(C)C)C(=O)N12 (stereo partly specified)	3	1	6	59*	-10	-14	1	/
c1ccc2oc(N3CCNCC3)nc2c1	2	1	-2	8	10	26	/	/
CCS(=O)(=O)NCc1nnc2n1-c1ccc(Br)cc1C(c1ccccc1Cl)=NC2	2	-2	-9	/	-3	5	/	/
CCCCn1c(=O)c(C(=O)Nc2cnccn2)c(O)c2ccccc21	-1	2	-5	52*	-3	57*	/	29	FLuc counter=89*
CCOC(=O)C1(c2ccccc2)Oc2ccccc2C(c2ccc(OC)cc2)=C1C(=O)OC (stereo unspecified)	/	/	/	/	/	32	/	/
CC(C)[C@H]1C(=O)O[C@H](C(C)C)C(=O)N(C)[C@@H](C(C)C)C(=O)O[C@H](C(C)C)C(=O)N(C)[C@@H](C(C)C)C(=O)O[C@H](C(C)C)C(=O)N1C	55*	109*	1	100*	-7	95*	-7	88*	FLuc counter=49*
O=C(/C=C/c1ccccc1)c1c(O)n(CCc2ccccc2)c(=O)[nH]c1=O	-27	2	32	60*	42	69*	/	37
Cc1nc2c(c(=O)[nH]1)C(c1ccccc1Cl)c1c(c3ccccc3oc1=O)O2 (stereo unspecified)	-19	-5	0	/	-7	4	/	/
O=C(c1ccc(Cl)cc1)N1CCC2(CC1)OCCO2	-21	-6	-3	/	6	-27	/	/
CCCCc1ccc2[nH]cc(CCN)c2c1	30	/	-2	100*	/	17	1	/
CCn1nc(/C=C/c2ccccc2)nc2c(=O)n(C)c(=O)nc1-2	60*	/	5	101*	/	97*	81*	85*	FLuc counter=25
COc1ccc2c(c1)[nH]c1c(C)nccc12	/	-13	/	/	12	90*	/	90*	FLuc counter=23
Cc1nc2cc([N+](=O)[O-])ccc2c(=O)n1-c1ccc(Br)cc1	-5	-7	1	/	-6	14	/	/
COc1ccc(-c2nn(CCC#N)cc2C(=O)Nc2ccccc2Br)cc1[N+](=O)[O-]	1	6	2	/	1	-26	/	/
CCOc1cc2c(cc1OCC)-n1cccc1C(c1cccc(OCC)c1O)NC2 (stereo unspecified)	-2	/	-1	/	/	17	/	/

From PubChem BioAssay
